# VLA-4 inh = inhibition in human VLA-4 binding assay, primary screen, VLA-4 allosteric modulator project, MLPCN library, flow cytometry, VLA-4 expressing cells | ligand binding flow cytometry | inhibition, % (about 7 µM as worked out from the volumes in the protocol) | 330,000 compounds, 0.2% hits; in the data active = inhibition above about 50%
# PG9 binder = binders of HIV-1 gp120 antibody PG9, primary screen, biochemical, TR-FRET. TR-FRET gp120-PG9 antibody binding. inhibition, % at 6.7 µM. 360,000 compounds, 0.43% hits. AID 624416, 2012; in the data active = inhibition above about 8.5%
# NR2E3 ag-1 = inhibitors of NR2E3-RetCOR corepressor binding, primary screen, NR2E3 agonist project, biochemical, TR-FRET, GST-NR2E3, biotin-RetCOR; Photoreceptor-specific nuclear receptor (Homo sapiens), Q9Y5X4; 1536-well; inhibition of corepressor binding, % at 4.78 µM; 320,000 compounds, 0.12% hits; AID 2300, 2010;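 active = percent inhibition above the cutoff of mean plus 3 SD of all tested compounds, set per screening campaign, cut at about 20% in these data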;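 note: 0% = DMSO wells and 100% = biotin wells as full block of FRET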
# Target sequence (Q9Y5X4 whole entry, looked up): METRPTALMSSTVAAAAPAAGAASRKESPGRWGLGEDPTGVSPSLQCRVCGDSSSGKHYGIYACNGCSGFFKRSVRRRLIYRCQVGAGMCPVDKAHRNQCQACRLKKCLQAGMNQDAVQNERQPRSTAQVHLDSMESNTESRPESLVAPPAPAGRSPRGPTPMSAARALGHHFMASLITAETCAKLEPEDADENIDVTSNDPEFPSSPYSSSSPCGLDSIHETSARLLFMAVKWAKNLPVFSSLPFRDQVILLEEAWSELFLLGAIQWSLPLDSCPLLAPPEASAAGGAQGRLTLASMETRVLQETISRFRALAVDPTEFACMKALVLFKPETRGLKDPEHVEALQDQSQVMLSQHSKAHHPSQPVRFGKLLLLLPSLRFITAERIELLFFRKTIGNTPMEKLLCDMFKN
#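 Material: NR2E3–RetCOR corepressor complex / Amount: 1.35 nM GST-NR2E3 / Medium: Tris pH 7.5 / Compound: single nominal compound dose of 4.8 µM / Incubation: 5 h at 4 °C / Technique: TR-FRET, Eu(K)-anti-GST donor, streptavidin-D2 acceptor, ex 340, em 617/671 nm / Read-out basis: percent loss of FRET ratio relative to control wells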
# NR2E3 ag-2 = NR2E3 agonists in two-hybrid cells, primary screen, cell-based, luminescence, CHO-S, Gal4-NCOR/VP16-NR2E3; Photoreceptor-specific nuclear receptor (Homo sapiens), Q9Y5X4; luciferase; inhibition of corepressor binding, % at 3.98 µM; 360,000 compounds, 0.35% hits; AID 602229, 2012;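 active = inhibition above the mean of all tested compounds plus 3 SD, cut at about 70% in these data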;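 note: 0% = DMSO with NR2E3 transfected cells and 100% = cells lacking NR2E3 construct; higher means lower luciferase signal from less NR2E3 corepressor binding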
# NR1D1 modulator = modulators of Rev-erb alpha DNA binding, primary screen, biochemical, FITC-DNA, fluorescence polarization, uHTS; Nuclear receptor subfamily 1 group D member 1 (Homo sapiens), P20393; Rev-erbα–FITC-DNA binding, 90 min; activity, % at 10 µM; 370,000 compounds, 0.79% hits; AID 1259318, 2017;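 active = activity above about 14%, limit read from the data; passing the limit was not always enough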;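 note: 0% = DMSO wells with 35 nM protein and 100% = DMSO wells with 750 nM protein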
# NR2E3 ag confirm = NR2E3 agonist confirmation in cells, cell-based, luminescence, CHO-S two-hybrid; shares compounds with NR2E3 ag-2; CHO-S mammalian two-hybrid NR2E3-NCOR, luciferase luminescence; inhibition, % at 3.98 µM; 2,300 compounds, 51% hits;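 active = average inhibition above a cutoff equal to the mean inhibition of all tested compounds plus one SD, cut at about 70% in these data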;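 note: 0% = DMSO in NR2E3 cells and 100% = DMSO in cells lacking NR2E3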
# VP16 counter = GAL4-VP16 reporter modulators, confirmation, counter-screen for NR2E3 agonist project, cell-based, luminescence, CHO-S, high throughput. CHO-S GAL4-VP16 luciferase reporter. AID 624379, 2012. shares compounds with NR2E3 ag-2. inhibition, % at 3.98 µM. 2,300 compounds, 29% hits;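 active = mean inhibition above a cutoff equal to the average over all tested compounds plus one standard deviation, cut at about 70% in these data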;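 note: luciferase from a UAS reporter driven by GAL4-VP16 transactivation; 0% = DMSO with VP16-transfected cells and 100% = DMSO with cells lacking VP16; higher means less reporter light so more repression of VP16 activity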
# An asterisk follows results filed as active; · = no result given. A selection: hits, their analogues and other compounds. The true share with any hit is near 1.6%.
SMILES,VLA-4 inh,PG9 binder,NR2E3 ag-1,NR2E3 ag-2,NR1D1 modulator,NR2E3 ag confirm,VP16 counter
CCOC(=O)N1[C@@H]2C=C(C)[C@@H]2[C@@H]2[C@@H](C)C(=O)N21,-10,0,0,-18,5,·,·
COc1ccc(NS(=O)(=O)c2ccc3c(c2)Cc2ccccc2-3)cn1,9,-1,1,85*,-4,93*,77*
CC(=O)Nc1cccc(NC(=O)CSc2nc(C)c(C)c(C)c2C#N)c1,2,1,-1,4,-6,·,·
OCCCNc1cc(-c2ccnc(Nc3cccc(Cl)c3)n2)ccn1,-9,-2,0,99*,-6,100*,95*
CC1(CCc2ccccc2)NC(=O)N(CC(=O)N2CCCCCC2)C1=O (centres undefined),8,0,1,-6,2,·,·
O=C(CSc1nnc(-c2cccnc2)n1-c1ccccc1)Nc1cccc2ccccc12,·,·,·,·,-6,·,·
CC(=O)N1CCN(S(=O)(=O)c2cccc(C(=O)OCc3ccc(C(C)(C)C)cc3)c2)CC1,·,0,·,73*,-1,78*,76*
O=C(NNC(=O)C1C2CCC(C2)C1C(=O)O)c1cccc(Cl)c1 (centres undefined),1,-1,0,15,-7,·,·
CCOc1ccc(S(=O)(=O)N2CCOCC2)cc1NC(=O)Cc1c(F)cccc1Cl,16,3,-3,-8,5,·,·
Cc1ccc(S(=O)(=O)N2C(c3ccc(Cl)c(Cl)c3)CC=C(C(=O)O)C2c2ccc(Cl)cc2)cc1 (centres undefined),·,-2,·,·,-3,·,·
O=NN(CC(=O)NNc1ccccc1)CC(=O)NNc1ccccc1,·,-1,·,73*,2,74*,-2
CC(C)C[C@H]1COc2cc(Br)ccc2S(=O)(=O)N1Cc1cn(CCC2OCCCO2)nn1,·,·,·,·,-2,·,·
CCOc1ccc(/C(CCC(=O)O)=N/NC(=S)NCCc2ccccc2)cc1,5,1,1,53,-1,-4,-2
CCC1CCCCN1Cc1nc(Cc2ccccc2Cl)no1 (centres undefined),8,0,2,-21,-4,·,·
COc1ccccc1NS(=O)(=O)c1ccc(NN=C2CCCC2)c([N+](=O)[O-])c1,-4,1,1,64,3,65,63
CC1=CC(C)(C)N2C(=O)C3(NCCc4c3[nH]c3ccccc43)c3cc(C)cc1c32 (centres undefined),0,-2,-1,57,3,12,6
CC(C)(C)OC(=O)n1cc(-c2ccccc2)c2c(-c3ccccc3)c(O)ccc21,·,·,·,·,6,·,·
Cn1nnnc1Sc1ncnc2scc(-c3ccccc3C(F)(F)F)c12,0,-1,1,58,3,45,50
CN(C)S(=O)(=O)N1CCC(Oc2ccc(C(=O)N3C[C@H]4CC[C@H]3C4)cc2)CC1,2,-1,0,60,0,8,15
COc1ccc(N2C(=O)CC(Cc3ccccc3)C2=O)cc1 (centres undefined),-1,-1,-2,11,-1,·,·
COc1cc(NS(=O)(=O)c2ccc(C)cc2)c2ncccc2c1,9,-1,0,82*,1,-20,3
COc1cccc(OC)c1OCCCCCc1c(C)n[nH]c1C,9,1,3,53,-2,25,7
CC(C)CNC(=O)OCc1cn(Cc2cc(F)ccc2F)nn1,·,·,·,·,1,·,·
C=CCn1c(O)c(N=NC(=S)Nc2cccc(OC)c2)c2ccccc21,13,-2,-1,77*,-3,31,35
CC(=O)Nc1ccc2c(c1)NC(=O)CC2,-5,-2,4,-6,4,·,·
SMILES,VLA-4 inh,PG9 binder,NR2E3 ag-1,NR2E3 ag-2,NR1D1 modulator,NR2E3 ag confirm,VP16 counter
COc1ccccc1OCCNS(=O)(=O)c1ccc2oc3ccccc3c2c1,8,0,0,51,4,62,68
O=S(=O)(Nc1ccc2c(c1)OCCO2)c1ccc2oc3ccccc3c2c1,9,0,0,81*,-3,84*,68
C[C@]12CCC3c4ccc(O)cc4CCC3C1CC[C@@H]2OC(=O)CCC1CCCC1 (some centres undefined),·,·,·,·,4,·,·
Cc1nc(SCc2ccc(Cl)c(Cl)c2)ncc1C(=O)O,5,0,3,59,5,14,27
O=C(C(=O)c1cc(Br)ccc1O)c1cc(Br)ccc1O,·,-2,·,99*,-1,100*,92*
CC(C)=CC1C(C(=O)Nc2ccc(S(=O)(=O)N3CCOCC3)cc2)C1(C)C (centres undefined),18,-1,-3,23,-10,·,·
CC(C)OC(=O)CSc1nnc(CNc2ccc(Cl)cc2)n1Cc1ccccc1,9,1,2,73*,0,42,63
CC12CCC3c4ccc(O)cc4CCC3C1C[C@H](O)[C@@H]2O (some centres undefined),·,·,·,·,-3,·,·
CCSc1nc(COC(=O)NC)c(COC(=O)NC)n1C,·,5,·,-15,3,·,·
O=C(CSc1cccc[n+]1[O-])CSc1cccc[n+]1[O-],12,-3,0,69,0,-4,-8
CCOC(=O)c1c2c(n(-c3ccc(OC)cc3)c1C)C(=O)C(=O)c1ccccc1-2,·,·,·,62,·,30,-16
CCOC(=O)NC[C@@]1(C(=O)OC)CC(=O)N(Cc2ccc(Cl)cc2)[C@@H]1c1ccc(OC)cc1,·,·,·,·,1,·,·
CCCOc1cccc(C2/C(=C(/O)c3ccc4c(c3)CC(C)O4)C(=O)C(=O)N2CCN2CCOCC2)c1 (centres undefined),-124,5,4,-16,-2,·,·
C=CC[C@]1(c2ccccc2)C(=O)N2C[C@H]3CON(C)[C@H]3C[C@H]2c2ccccc21,·,-1,·,·,-3,·,·
Cc1ccc(S(=O)(=O)N2[C@@H](c3ccc(Cl)c(Cl)c3)C(C(=O)O)=C[C@H]2CC2CCCC2)cc1,30,1,·,88*,-4,82*,47

# Screening results from PubChem BioAssay.
